S100A4 MyoIIA – blocks human S100A4 binding to myosin IIA peptide. P26447. 0.14% of 360,000 active. inhibition, % at 10.7 µM. S100A4/TAMRA-MyoIIA peptide fluorescence polarization. AID 652163;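 active = mean inhibition of at least 70% across replicates, with every replicate also reaching that level; inconclusive = mean inhibition reaches 70% but some replicates fall short; inactive = mean inhibition below 70%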
Target sequence (P26447 whole entry, looked up): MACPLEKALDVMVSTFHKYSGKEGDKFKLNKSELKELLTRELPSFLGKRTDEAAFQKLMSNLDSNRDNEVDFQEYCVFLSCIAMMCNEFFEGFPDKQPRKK
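Test system: S100A4 monomer protein. Medium: HEPES buffer with Ca2+, pH 7.2. Reagent: fluorescent myosin IIA peptide, 5 nM. Compound dosing: single-point compound testing. Timing: 5 min between mix addition and reading. Benchmarks: DMSO neutral and TFP positive wells.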
rRNA inh HTS – inhibits bacterial ribosomal RNA function over humanized ribosomes; 1.6% of 350,000 active; GFP signal change (wild-type ribosome), % (test concentration not listed); E. coli WT GFP vs humanized-ribosome RFP mutants, fluorescence, 24 h; stronger effect = lower value; DMSO median 0, no signal -100; AID 720706;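 active = significant combined selectivity score with lowered wild-type GFP, culture density cut under 30%, mutant RFP and density less affected; inactive = any of these conditions unmet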
DENV2 CPE rescue – inhibitors of DENV2 cytopathic effect. DENV2-infected cells, cytopathic effect rescue, plate reader. CPE inhibition, % at 9.99 µM. 1.7% of 350,000 active. AID 651640; in the data active = CPE inhibition above about 20%, passing the limit was not always enough; inconclusive = no clear call, values can overlap the other calls; tested in BHK-21 cells;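 note: 0% = median of neutral control wells and 100% = median of positive control wells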
Cneo AK release – Cryptococcus neoformans lysis via adenylate kinase release. C. neoformans lysis, adenylate kinase release luminescence, 4 h; normalised: neutral wells 0, clomiphene wells 100. lysis activity, % at 15 µM. 0.2% of 360,000 active. AID 651654;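 active = mean lysis activity across replicates of at least 80%, whatever share of replicates individually reach that level; inactive = mean lysis activity below 80%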
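Material: C. neoformans cells; Schedule: 4 h static compound exposure, 37 °C, read 1 h post-reagent; Measured by: adenylate kinase release luminescence; Read-out: signal increase indicating cell lysis; Controls: Clomiphene as positive lysis control.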
PfHsp90 set2 – reduces growth (ATP signal) of yeast expressing P. falciparum Hsp90. S. cerevisiae expressing PfHsp90, BacTiter-Glo ATP, 48 h; yeast lacking PDR1 and PDR3 efflux regulators. inhibition, % at 9.4 µM. 0.32% of 310,000 active;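 active = every replicate shows inhibition above about 80%, whatever the replicate mean, limit read from the data; inconclusive = mean inhibition reaches the set limit but some replicate falls short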;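 note: 0% = DMSO neutral controls and 100% = 20 µM radicicol positive controls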
MLL AF4-AF9 inh – MLL-AF4/AF9 protein interaction inhibition | P42568 | AlphaScreen, biotin-AF4 peptide binding to FLAG-AF9 | inhibition, % at 10 µM | 0.47% of 350,000 active;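 active = every replicate reaching a set inhibition limit, whatever the replicate mean, cut at about 25% in these data; inconclusive = mean inhibition reaches that limit but some replicates miss it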;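 note: 0% = plate neutral control median and 100% = total signal loss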
Target sequence (P42568 whole entry, looked up): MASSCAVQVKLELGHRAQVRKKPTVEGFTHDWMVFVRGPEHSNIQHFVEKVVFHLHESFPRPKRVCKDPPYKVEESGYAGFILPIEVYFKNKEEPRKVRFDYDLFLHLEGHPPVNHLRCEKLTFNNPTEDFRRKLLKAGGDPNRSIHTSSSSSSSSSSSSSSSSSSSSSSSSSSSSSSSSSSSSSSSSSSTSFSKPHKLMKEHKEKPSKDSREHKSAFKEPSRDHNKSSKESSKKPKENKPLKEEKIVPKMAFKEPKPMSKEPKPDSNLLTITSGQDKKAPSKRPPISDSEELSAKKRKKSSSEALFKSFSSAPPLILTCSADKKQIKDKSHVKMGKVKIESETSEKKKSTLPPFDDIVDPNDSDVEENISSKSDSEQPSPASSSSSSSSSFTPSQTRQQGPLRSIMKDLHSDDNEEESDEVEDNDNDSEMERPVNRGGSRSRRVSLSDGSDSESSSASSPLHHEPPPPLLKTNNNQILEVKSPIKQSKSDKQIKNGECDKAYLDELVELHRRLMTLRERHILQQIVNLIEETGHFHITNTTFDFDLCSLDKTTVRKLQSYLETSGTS
Active calls of the source: *; ? = inconclusive; nt = no result given. A selection: hits, their analogues and other compounds. The true share with any hit is near 3.2%.

SMILES | S100A4 MyoIIA | rRNA inh HTS | DENV2 CPE rescue | Cneo AK release | PfHsp90 set2 | MLL AF4-AF9 inh
CCS(=O)(=O)N1CCC2(CC1)CN(Cc1ccccc1OC)[C@H](CO)c1c2c2ccc(OC)cc2n1C | 23 | 3 | -4 | nt | nt | 0
O=C(Nc1cc([N+](=O)[O-])ccc1N1CCCC1)c1ccccc1 | -8 | -26* | -3 | 2 | nt | 1
CC(=O)Nc1ccc(S(=O)(=O)N2CCN(C(=O)C(=O)c3cccc(C(F)(F)F)c3)CC2)cc1 | 1 | -13* | 5 | nt | nt | 2
C[C@H](CO)N1C[C@H](C)[C@H](CN(C)S(=O)(=O)c2cccs2)Oc2ccc(NS(=O)(=O)c3ccc(Cl)cc3)cc2C1=O | -36 | 0 | -4 | 0 | nt | 1
C[C@@H]1CN([C@@H](C)CO)C(=O)c2cc(NC(=O)CCCCCC(=O)Nc3ccccc3N)ccc2O[C@H]1CN(C)Cc1ccncc1 | -27 | 4 | 41* | nt | nt | -3
Cn1nc(C(F)(F)F)c2cc(C(=O)Nc3ccc(C(F)(F)F)cc3)sc21 | -5 | -39* | -3 | nt | 4 | -3
Cc1noc(C)c1NC(=O)N(C)C[C@H]1OCCCC[C@@H](C)Oc2ccc(NC(=O)NC(C)C)cc2C(=O)N([C@H](C)CO)C[C@H]1C | 2 | 3 | -5 | 100* | nt | -5
Cc1cc(-c2onc(C)c2C(=O)Oc2ccc(Cl)cc2)no1 | 5 | -15 | 73* | nt | 7 | -4
C[C@@H]1CCCCO[C@@H](CN(C)S(=O)(=O)c2ccc(Cl)cc2)[C@@H](C)CN([C@@H](C)CO)C(=O)c2cc(NC(=O)CCC(F)(F)F)ccc2O1 | -2 | 5 | -9 | -2 | nt | 1
C[C@@H]1CN([C@H](C)CO)C(=O)c2cccc(NC(=O)Nc3ccc(C(F)(F)F)cc3)c2O[C@@H]1CN(C)C(=O)Nc1ccc(C(F)(F)F)cc1 | -9 | -2 | 50* | -3 | nt | 2
CNC[C@@H]1Oc2cc(C#Cc3ccc(OC)cc3)ccc2S(=O)(=O)N([C@H](C)CO)C[C@H]1C | -53 | 5 | -8 | -1 | nt | 11
COc1ccc2sc(-c3ccccc3OC)c(-c3ccc(O)cc3)c2c1 | -3 | -37 | ? | -1 | 107* | nt
N#C/C(=C\c1cccc(O)c1)c1nc2ccccc2o1 | 0 | -18* | 6 | -6 | 2 | 3
CCCC#Cc1ccc([C@@H]2[C@@H](CO)N3CCCCN(Cc4cncnc4)C[C@H]23)cc1 | nt | 7 | nt | 0 | nt | nt
CC(C)NC(=O)N[C@H]1C=C[C@@H](CC(=O)NC2Cc3ccccc3C2)O[C@@H]1CO | 1 | 3 | 2 | 1 | nt | -8
COc1ccc(Nc2ccc(S(=O)(=O)N3CCCCC3)cc2[N+](=O)[O-])cc1 | nt | nt | nt | 3 | -10 | nt
COc1ccccc1CN1C[C@@H](C)[C@H](OC)CN(C)C(=O)c2ccc(NC(C)=O)cc2OC[C@H]1C | -54 | 2 | 2 | -1 | nt | -1
Cc1cc(Br)c(OCc2ccc(C(=O)N/N=C3\CC(=O)CC(C)(C)C3)cc2)c(Br)c1 | 4 | -1 | 76* | nt | 3 | 17
CC(=O)C1=C(C)N(Cc2ccc(Cl)cc2)C(=S)NC1c1ccc(Cl)cc1 (configuration not stated) | 2 | 4 | 55* | nt | nt | nt
Cc1cccc(Cl)c1OCCN1CCCC1 | 3 | 2 | 70* | 3 | -20 | -1
CCCCCCCNC(=O)C1(CC2CC(c3cccc(Br)c3)=NO2)CCN(C(=O)CCCCCBr)CC1 (configuration not stated) | 0 | -20* | -6 | -1 | 21 | -1
CC(C)(C)OC(=O)C[C@H]1C/C=C\C[C@H](CC(=O)N[C@H](CO)Cc2ccccc2)C(=O)N[C@H](Cc2ccccc2)COC1=O | 108* | 4 | -7 | 2 | -9 | -1
CC(=O)c1c(C)[nH]c(C(=O)OCC(=O)N2CCc3ccccc3C2)c1C | -2 | -22* | 5 | 0 | 15 | -1
CC=Cc1ccc2n(c1=O)C[C@@H]1N[C@H]2[C@H](C(=O)NC2CCCCC2)[C@H]1CO (mixture of isomers) | 81* | 1 | -5 | 45 | nt | -3
COc1cccc(-c2ccc3c(c2)[C@H]2[C@H](CCN2S(=O)(=O)c2cn(C)cn2)[C@H](CO)N3)c1 | 3 | -8 | -4 | 9 | nt | -4
SMILES | S100A4 MyoIIA | rRNA inh HTS | DENV2 CPE rescue | Cneo AK release | PfHsp90 set2 | MLL AF4-AF9 inh
COc1ccc(CN(C)C[C@H]2Oc3ccc(NS(=O)(=O)c4c(C)noc4C)cc3C(=O)N([C@@H](C)CO)C[C@@H]2C)cc1 | -18 | 1 | 25* | -1 | nt | -2
C[C@H]1CCCCO[C@H](CN(C)C(=O)c2ccccc2)[C@@H](C)CN([C@@H](C)CO)C(=O)c2cc(NC(=O)NC3CCCCC3)ccc2O1 | 114* | -3 | 15 | 5 | nt | 0
Clc1ccc2c(c1)c1cc(Cl)ccc1n2CN1CCOCC1 | nt | nt | nt | -1 | nt | nt
CC(C)NC(=O)Nc1ccc2c(c1)CC(=O)N([C@@H](C)CO)C[C@@H](C)[C@@H](CN(C)S(C)(=O)=O)O2 | 4 | 4 | -1 | -2 | nt | -2
C[C@H](CO)N1C[C@H](C)[C@@H](CN(C)C(=O)CN(C)C)Oc2ncc(C#Cc3cccnc3)cc2C1=O | 9 | 5 | 0 | -2 | nt | -4
CCOc1ccc(C(CC(=O)O)NC(=O)C23CC4CC(CC(C4)C2)C3)cc1 (configuration not stated) | nt | nt | nt | 2 | nt | nt
CCOC(=O)C1=C(C)N(C[C@@H]2CC[C@@H](Cc3ccc4cc(OC)ccc4c3)O2)C(=O)NC1c1ccc(OC)cc1 (some centres not stated) | -2 | 3 | -6 | -1 | 24 | 3
COc1cc2c(cc1OC)CN(C(=O)c1cc(S(=O)(=O)N3CCOCC3)ccc1Cl)CC2 | nt | nt | nt | -2 | -2 | nt
C[C@@H]1CCCCO[C@H](CN(C)Cc2ccc3c(c2)OCO3)[C@H](C)CN([C@@H](C)CO)C(=O)c2cc(NC(=O)Nc3ccc4c(c3)OCO4)ccc2O1 | -13 | 4 | -27 | -1 | nt | 27*
Cc1noc(C)c1S(=O)(=O)N(C)C[C@H]1Oc2ccc(NC(=O)Nc3ccc(C(F)(F)F)cc3)cc2CC(=O)N([C@H](C)CO)C[C@H]1C | nt | 6 | 1 | -1 | nt | nt
C[C@H]1CN([C@@H](C)CO)C(=O)c2c(c3ccccc3n2C)-c2ccccc2CO[C@H]1CN(C)Cc1ccc(-c2ccccc2)cc1 | -8 | 3 | 2 | nt | nt | 2
CCCSc1ccc([C@@H]2[C@H]3C(=O)N(CC)C(=O)[C@H]3[C@]3(C(=O)OC)CCCN23)cc1OC | -5 | 3 | 102* | -2 | -15 | -1

Source: PubChem (Broad Institute)
